We go through ten compounds from paper PMC7614232 (Organic & biomolecular chemistry, 2022).

Where two headings read alike, the source gives them in different places. Some results are limits rather than exact numbers.

Holding throughout (type): biochemical
The target in experiment [1] is T1, JBMan (Jack bean α-mannosidase) (Canavalia ensiformis, UniProt C0HJB3).
T1 sequence (C0HJB3 1-981): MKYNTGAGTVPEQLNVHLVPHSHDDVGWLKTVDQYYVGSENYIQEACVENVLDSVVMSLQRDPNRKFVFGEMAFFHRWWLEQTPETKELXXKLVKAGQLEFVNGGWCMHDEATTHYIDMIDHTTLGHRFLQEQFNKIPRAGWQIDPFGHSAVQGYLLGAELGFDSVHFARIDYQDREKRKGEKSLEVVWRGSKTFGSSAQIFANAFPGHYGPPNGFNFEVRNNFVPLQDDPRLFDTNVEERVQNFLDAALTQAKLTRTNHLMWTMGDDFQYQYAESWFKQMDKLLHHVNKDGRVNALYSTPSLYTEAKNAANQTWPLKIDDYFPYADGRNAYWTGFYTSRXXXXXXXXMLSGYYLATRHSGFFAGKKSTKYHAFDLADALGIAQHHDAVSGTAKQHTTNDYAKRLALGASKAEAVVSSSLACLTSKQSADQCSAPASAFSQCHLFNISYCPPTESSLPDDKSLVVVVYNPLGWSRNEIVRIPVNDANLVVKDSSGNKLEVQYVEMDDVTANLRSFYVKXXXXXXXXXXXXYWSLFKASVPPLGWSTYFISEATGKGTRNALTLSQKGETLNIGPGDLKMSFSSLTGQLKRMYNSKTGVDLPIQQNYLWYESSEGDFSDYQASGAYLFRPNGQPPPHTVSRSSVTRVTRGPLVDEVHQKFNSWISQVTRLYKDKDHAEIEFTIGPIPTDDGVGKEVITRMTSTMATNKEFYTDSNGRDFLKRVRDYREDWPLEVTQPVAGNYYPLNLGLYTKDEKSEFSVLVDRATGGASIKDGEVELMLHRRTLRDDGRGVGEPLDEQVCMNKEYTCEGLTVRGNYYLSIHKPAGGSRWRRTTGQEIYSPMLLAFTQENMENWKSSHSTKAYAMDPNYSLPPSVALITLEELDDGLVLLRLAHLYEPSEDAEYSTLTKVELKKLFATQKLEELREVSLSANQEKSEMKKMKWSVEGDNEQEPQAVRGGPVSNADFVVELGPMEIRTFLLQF
Put plainly: α-mannosidase inhibition assay with pNP-Man, JBMan. Put shortly: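 Commercial jack bean α-mannosidase (0.05 μg protein) in 50 mM acetate buffer, pH 5.0. Compound taken from a 50 mM DMSO solution, diluted in water, and preincubated with enzyme 5 min at rt. pNP-Man was added and the reaction ran 1-2 h at 37 °C. Stopped with 0.5 M sodium carbonate; p-nitrophenol read at 405 nm. […] Three independent experiments in duplicate.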

Experiment [2] deals with T2, LManII (lysosomal α-mannosidase) (Drosophila melanogaster, UniProt Q9VKV1).
T2 sequence (Q9VKV1 25-1080): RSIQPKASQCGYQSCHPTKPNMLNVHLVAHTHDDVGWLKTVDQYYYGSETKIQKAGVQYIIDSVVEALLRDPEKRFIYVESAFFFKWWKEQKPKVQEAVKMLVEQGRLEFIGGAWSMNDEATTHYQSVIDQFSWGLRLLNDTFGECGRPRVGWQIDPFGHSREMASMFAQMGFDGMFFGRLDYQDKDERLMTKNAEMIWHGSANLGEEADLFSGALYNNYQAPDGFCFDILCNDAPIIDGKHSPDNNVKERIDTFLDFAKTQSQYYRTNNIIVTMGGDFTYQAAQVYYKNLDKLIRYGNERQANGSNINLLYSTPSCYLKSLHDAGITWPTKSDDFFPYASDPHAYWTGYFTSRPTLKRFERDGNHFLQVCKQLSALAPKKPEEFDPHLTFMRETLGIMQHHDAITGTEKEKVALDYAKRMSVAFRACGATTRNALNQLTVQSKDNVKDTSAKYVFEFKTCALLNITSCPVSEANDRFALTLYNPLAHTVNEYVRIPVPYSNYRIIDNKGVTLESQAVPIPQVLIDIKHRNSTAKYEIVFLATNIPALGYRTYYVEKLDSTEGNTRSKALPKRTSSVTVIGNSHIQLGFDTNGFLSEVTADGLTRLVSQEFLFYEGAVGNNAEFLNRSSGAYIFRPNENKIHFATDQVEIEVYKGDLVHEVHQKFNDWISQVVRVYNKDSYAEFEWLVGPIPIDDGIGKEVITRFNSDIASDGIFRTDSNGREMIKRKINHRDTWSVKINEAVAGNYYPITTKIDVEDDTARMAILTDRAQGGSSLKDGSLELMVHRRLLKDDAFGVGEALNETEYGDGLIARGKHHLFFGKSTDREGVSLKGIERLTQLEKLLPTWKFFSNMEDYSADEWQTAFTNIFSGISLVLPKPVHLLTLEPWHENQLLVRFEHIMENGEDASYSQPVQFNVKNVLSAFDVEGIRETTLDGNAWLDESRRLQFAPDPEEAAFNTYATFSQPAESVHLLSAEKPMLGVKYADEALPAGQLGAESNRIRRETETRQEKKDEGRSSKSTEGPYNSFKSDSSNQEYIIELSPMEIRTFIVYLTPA
In words: α-mannosidase inhibition assay with pNP-Man, LManII. The note with it: for Ki: Dixon plots, pNP-Man 0.5-4 mM. A digest of the protocol: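 Recombinant Drosophila lysosomal α-mannosidase, isolated and purified, assayed in 50 mM acetate buffer at pH 5.2. Compound (50 mM DMSO solution diluted in water) preincubated with enzyme 5 min at rt before pNP-Man was added. Incubated 1-2 h at 37 °C, stopped with 0.5 M sodium carbonate, p-nitrophenol read at 405 nm. […] Three independent experiments in duplicate.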

For experiment [3], the system named is Golgi-type mannosidases (GMIIb and AMAN-2). In words: inhibition of and selectivity toward Golgi-type mannosidases, stated jointly. The note with it: IC50(LManII)/IC50(GMIIb) or IC50(JBMan)/IC50(AMAN-2).
The mark [4] stands for this setting: read-out: IC50 JBMan, 2 mM pNP-Man, pH 5.0.
[5] abbreviates: read-out: IC50 LManII, 2 mM pNP-Man, pH 5.2.
The mark [6] stands for this setting: read-out: Ki JBMan, Dixon plots, pNP-Man 0.5-4 mM, pH 5.0.

For the compound `Cl.N=C(N)NCCCCCCCCCCN1C[C@@H](O)[C@@H](O)[C@H]1CO` [Compound 25, 1,4-Dideoxy-N-(10-guanidinodecyl)-1,4-imino-d-lyxitol hydrochloride], the IC50 – broadly, the concentration needed to halve the response being measured – in experiment [1] was found to be 8.3 ± 1.2 µM; in experiment [2], 8.3 ± 2.1 µM.

`OC[C@@H]1[C@H](O)[C@H](O)CN1CC1CCOCC1` [Compound 20]: the IC50 in experiment [1] (setting [4]) is 2550 ± 63 µM; in experiment [2] (setting [5]) it was 980 ± 102 µM.

For the compound `OC[C@@H]1[C@H](O)[C@H](O)CN1Cc1ccccc1` [Compound 4, N-Benzyl-1,4-dideoxy-1,4-imino-d-lyxitol], the IC50 in experiment [1] came to 1080 ± 185 µM; in experiment [2], 675 ± 67 µM.

On to `OCC1C(O)C(O)CN1Cc1ccc(I)cc1` (stereo not drawn) [Compound 16, 1,4-Dideoxy-1,4-imino-N-4-iodobenzyl-d-lyxitol], for which the IC50 came out at 940 ± 24 µM in experiment [1] (setting [4]) and 460 ± 53 µM in experiment [2] (setting [5]).

`Cl.N=C(N)NCc1ccc(CN2C[C@@H](O)[C@@H](O)[C@H]2CO)cc1` [Compound 9, 1,4-Dideoxy-N-4-guanidinomethylbenzyl-1,4-imino-d-lyxitol hydrochloride]: the IC50 was 115 ± 6.7 µM in experiment [1] (setting [4]) and 340 ± 35 µM in experiment [2] (setting [5]). Also, the inhibition constant (Ki) – broadly, the equilibrium dissociation constant of an inhibitor or competing ligand from its target – in experiment [1] (setting [6]) was 52.4 µM; in experiment [2] (read-out: Ki LManII, pH 5.2), 165 µM.

Consider `OC[C@@H]1[C@H](O)[C@H](O)CN1CC1CCCCC1` [Compound 19, N-Cyclohexylmethyl-1,4-dideoxy-1,4-imino-d-lyxitol], for which the IC50 amounted to 1290 ± 113 µM in experiment [1] and 190 ± 53 µM in experiment [2].

`OCC1C(O)C(O)CN1CCc1cccc2ccccc12` (stereo not drawn) [Compound 18, 1,4-Dideoxy-1,4-imino-N-(2-(naphthalen-1-yl)ethyl)-d-lyxitol]: the IC50 in experiment [1] (setting [4]) was 18 ± 1.7 µM; in experiment [2] (setting [5]), 12 ± 1.3 µM. Further, the Ki in experiment [1] (setting [6]) was found to be 6.5 µM; in experiment [2] (read-out: Ki LManII, pH 5.2) it was 3.9 µM.

With `CCCCCCCCCCCCN1C[C@@H](O)[C@@H](O)[C@H]1CO` [Compound 21, 1,4-Dideoxy-N-dodecyl-1,4-imino-d-lyxitol], the results for the half-maximal inhibitory concentration (IC50) in experiment [1] and in experiment [2] were 20.3 ± 4.4 µM and 11.8 ± 1.2 µM, respectively.

Regarding `Cl.N=C(N)CCCCCCCCCN1C[C@@H](O)[C@@H](O)[C@H]1CO` [Compound 26, N-(9-amidinononyl)-1,4-dideoxy-1,4-imino-d-lyxitol hydrochloride], the IC50 in experiment [1] is 4.7 ± 1.2 µM; in experiment [2], 6.7 ± 1.2 µM. For the same compound, the Ki in experiment [1] was 1.4 µM; in experiment [2] (Ki LManII, pH 5.2) it was 3.2 µM.

Consider `OC[C@@H]1[C@H](O)[C@H](O)CN1Cc1ccc2ccccc2c1` [Compound 17, 1,4-Dideoxy-1,4-imino-N-(naphthalen-2-ylmethyl)-d-lyxitol], for which the results for the IC50 in experiment [1] (setting [4]) and in experiment [2] (setting [5]) were 1950 ± 250 µM and 845 ± 170 µM, respectively. Further, the “selectivity index (SI) toward Golgi-type enzymes” value in experiment [3] is listed as more than 100.
